Experimental data reported in ChEMBL document CHEMBL1759851, “Facile synthesis and stereochemical investigation of Mannich base derivatives: evaluation of antioxidant property and antituberculostic potency” (2011).

How the values were obtained:
Assay type in all cases: functional
[1] = test system: Radical scavenging activity; assay: Antioxidant activity assessed as DPPH radical scavenging activity at 100 ug/mL after 30 mins
Outline: (§1)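 Oxime ethers tested by DPPH radical scavenging (Blois method, slightly modified). Sample and DPPH solution mixed gently and left at room temperature for 30 min. Optical density read at 530 nm on a microplate reader. Scavenging reported as % inhibition at each test concentration.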

[2] = test system: Radical scavenging activity; assay: Antioxidant activity assessed as DPPH radical scavenging activity at 200 ug/mL after 30 mins; outline: as §1
[3] = test system: Radical scavenging activity; assay: Antioxidant activity assessed as DPPH radical scavenging activity at 400 ug/mL after 30 mins; outline: as §1
[4] = test system: Radical scavenging activity; assay: Antioxidant activity assessed as DPPH radical scavenging activity at 800 ug/mL after 30 mins; outline: as §1
[5] = test system: Mycobacterium tuberculosis; assay: Antituberculosis activity against Mycobacterium tuberculosis H37Rv
Outline: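 Zone-of-inhibition assay against M. tuberculosis H37Rv. Zone diameters were scored on an activity index: 0–5 mm, 6–10 mm (+), 11–15 mm (++), 16–20 mm (+++), and a top band (++++) for larger zones.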

[6] = test system: Radical scavenging activity; assay: Antioxidant activity assessed as DPPH radical scavenging activity at 10 ug/mL after 30 mins; outline: as §1

Row | Structure (SMILES) | inhibition [1] [%] | inhibition [2] [%] | inhibition [3] [%] | inhibition [4] [%] | inhibition zone (IZ) [5] | inhibition [6] [%]
1 | CO/N=C1\[C@H]2CCC[C@@H]1[C@H](c1ccc(OC(C)=O)c(OC)c1)N[C@@H]2c1ccc(OC(C)=O)c(OC)c1 | 32.4 | 52.9 | 78.3 | 88.8 |  | 
2 | CO/N=C1\[C@H]2CCC[C@@H]1[C@H](c1cccc(OC)c1)N(C)[C@@H]2c1cccc(OC)c1 | 10.7 | 13.8 | 26.8 |  |  | 
3 | CO/N=C1\[C@H]2CCC[C@@H]1[C@H](c1ccccc1C)N(C)[C@@H]2c1ccccc1C | 15.3 |  |  |  | 6 mm | 
4 | CO/N=C1\[C@H]2CCC[C@@H]1[C@H](c1cccc(Br)c1)N[C@@H]2c1cccc(Br)c1 | 4.35 |  |  |  |  | 
5 | CO/N=C1\[C@H]2CCC[C@@H]1[C@H](c1ccc(C)cc1)N[C@@H]2c1ccc(C)cc1 | 14.5 |  |  |  | 0 mm | 
6 | CO/N=C1\[C@H]2CCC[C@@H]1[C@H](c1ccc(F)cc1)N(C)[C@@H]2c1ccc(F)cc1 | 2.4 |  |  |  | <=21 mm | 
7 | CO/N=C1\[C@H]2CCC[C@@H]1[C@H](c1cccc(F)c1)N[C@@H]2c1cccc(F)c1 | 0.97 |  |  |  | 6 mm | 
8 | CO/N=C1\[C@H]2CCC[C@@H]1[C@H](c1ccc(OC)cc1)N[C@@H]2c1ccc(OC)cc1 | 13.9 |  |  |  | 6 mm | 
9 | CO/N=C1\[C@H]2CCC[C@@H]1[C@H](c1ccc(Cl)cc1)N[C@@H]2c1ccc(Cl)cc1 | 6.58 |  |  |  | 11 mm | 
10 | CCc1ccc([C@H]2N[C@@H](c3ccc(CC)cc3)[C@H]3CCC[C@@H]2/C3=N\OC)cc1 | 11.9 |  |  |  | 0 mm | 
11 | CO/N=C1\[C@H]2CCC[C@@H]1[C@H](c1ccccc1Br)N[C@@H]2c1ccccc1Br | 5.28 |  |  |  |  | 
12 | CO/N=C1\[C@H]2CCC[C@@H]1[C@H](c1ccc(OC)cc1)N(C)[C@@H]2c1ccc(OC)cc1 | 20.9 | 41.9 | 58.8 |  | 6 mm | 
13 | O=C1O[C@H]([C@@H](O)CO)C(O)=C1O |  |  |  |  |  | 98.5
14 | CCCOc1ccc([C@H]2N[C@@H](c3ccc(OCCC)cc3)[C@H]3CCC[C@@H]2/C3=N\OC)cc1 | 23.9 | 38.5 |  |  | 6 mm | 
15 | CO/N=C1\[C@H]2CCC[C@@H]1[C@H](c1ccccc1Cl)N[C@@H]2c1ccccc1Cl | 6.47 |  |  |  | 6 mm | 
16 | CO/N=C1\[C@H]2CCC[C@@H]1[C@H](c1ccc(C)cc1)N(C)[C@@H]2c1ccc(C)cc1 | 19.8 | 22 |  |  | 6 mm | 
17 | CO/N=C1\[C@H]2CCC[C@@H]1[C@H](c1ccc(F)cc1)N[C@@H]2c1ccc(F)cc1 | 3.6 |  |  |  | 16 mm | 
18 | CO/N=C1\[C@H]2CCC[C@@H]1[C@H](c1ccccc1C)N[C@@H]2c1ccccc1C | 9.5 |  |  |  | 0 mm | 
19 | CO/N=C1\[C@H]2CCC[C@@H]1[C@H](c1ccc(OCc3ccccc3)cc1)N[C@@H]2c1ccc(OCc2ccccc2)cc1 | 27.9 | 47.8 |  |  | <=21 mm | 

Row | Structure (SMILES) | inhibition [1] [%] | inhibition [2] [%] | inhibition [3] [%] | inhibition [4] [%] | inhibition zone (IZ) [5] | inhibition [6] [%]
20 | CO/N=C1\[C@H]2CCC[C@@H]1[C@H](c1ccc(Br)cc1)N[C@@H]2c1ccc(Br)cc1 | 5.72 |  |  |  | 0 mm | 
21 | C=CCOc1ccc([C@H]2N[C@@H](c3ccc(OCC=C)cc3)[C@H]3CCC[C@@H]2/C3=N\OC)cc1 | 21.7 | 25.8 | 31.8 |  | <=21 mm | 
22 | CO/N=C1\[C@H]2CCC[C@@H]1[C@H](c1ccccc1OC)N[C@@H]2c1ccccc1OC | 16 | 20.7 |  |  | 6 mm | 
23 | CCCCOc1ccc([C@H]2N[C@@H](c3ccc(OCCCC)cc3)[C@H]3CCC[C@@H]2/C3=N\OC)cc1 | 27.8 | 43.9 |  |  | 6 mm | 
24 | CO/N=C1\[C@H]2CCC[C@@H]1[C@H](c1ccc(Br)cc1)N(C)[C@@H]2c1ccc(Br)cc1 | 12.1 |  |  |  | 0 mm | 
25 | CCOc1ccc([C@H]2N[C@@H](c3ccc(OCC)cc3)[C@H]3CCC[C@@H]2/C3=N\OC)cc1 | 23.2 | 30.8 |  |  | 6 mm | 
26 | CO/N=C1\[C@H]2CCC[C@@H]1[C@H](c1cccc(Cl)c1)N[C@@H]2c1cccc(Cl)c1 | 4.77 |  |  |  | 0 mm | 
27 | NNC(=O)c1ccncc1 [ISONIAZID] |  |  |  |  | <=21 mm | 
28 | CO/N=C1\[C@H]2CCC[C@@H]1[C@H](c1ccc(Cl)cc1)N(C)[C@@H]2c1ccc(Cl)cc1 | 11.9 |  |  |  | 11 mm | 
29 | CO/N=C1\[C@H]2CCC[C@@H]1[C@H](c1ccc(C(C)C)cc1)N[C@@H]2c1ccc(C(C)C)cc1 | 15.3 |  |  |  | 6 mm | 
30 | CCOc1ccccc1[C@H]1N[C@@H](c2ccccc2OCC)[C@H]2CCC[C@@H]1/C2=N\OC | 10.2 |  |  |  | 6 mm | 
31 | CO/N=C1\[C@H]2CCC[C@@H]1[C@H](c1ccccc1)N[C@@H]2c1ccccc1 | 10.5 | 18.7 | 24.4 |  | 0 mm | 
32 | CO/N=C1\[C@H]2CCC[C@@H]1[C@H](c1cccc(OC)c1)N[C@@H]2c1cccc(OC)c1 | 13.5 |  |  |  |  | 
33 | CO/N=C1\[C@H]2CCC[C@@H]1[C@H](c1ccc(SC)cc1)N[C@@H]2c1ccc(SC)cc1 | 17.6 | 22.5 |  |  | 11 mm | 
34 | CO/N=C1\[C@H]2CCC[C@@H]1[C@H](c1ccccc1)N(C)[C@@H]2c1ccccc1 | 10.7 | 13.8 |  |  |  | 
35 | CO/N=C1\[C@H]2CCC[C@@H]1[C@H](c1ccccc1Cl)N(C)[C@@H]2c1ccccc1Cl | 11.4 |  |  |  | 11 mm | 
36 | CO/N=C1\[C@H]2CCC[C@@H]1[C@H](c1ccccc1OC)N(C)[C@@H]2c1ccccc1OC | 15.4 | 24.9 | 40.2 |  |  | 
37 | CO/N=C1\[C@H]2CCC[C@@H]1[C@H](c1ccccc1F)N[C@@H]2c1ccccc1F | 2.33 |  |  |  | 11 mm | 
